Results reported in ChEMBL document CHEMBL3817726, “Chemically Diverse Group I p21-Activated Kinase (PAK) Inhibitors Impart Acute Cardiovascular Toxicity with a Narrow Therapeutic Window” (J Med Chem, 2016).
Converted amounts (≈) assume the structure as drawn. Blank lines part the entries; values can stand above or below the compound they belong to. The source made the active and inactive calls. The calls are words filed in the database; no cut-off is given here.

How the values were obtained:
Homo sapiens [1] = organism: Homo sapiens; experiment: Selectivity for human recombinant N-terminal 6-His-tagged PAK1 kinase domain (249 to 545 residues) over human recombinant PAK4 kinase domain
Homo sapiens [2] = organism: Homo sapiens; experiment: Selectivity for human recombinant N-terminal 6-His-tagged PAK1 kinase domain (249 to 545 residues) over LCK (unknown origin)
[3] = Lipophilicity, log D of the compound at pH 7.4; type: physicochemical; details: buffer
[4] = biological target: Serine/threonine-protein kinase PAK 1/PAK 2 (Homo sapiens, UniProt Q13177+Q13153); experiment: Inhibition of PAK1/2 in human EBC1 cells assessed as phosphorylation of MEK1 at serine 298 after 2 hrs by HTRF assay; type: cell-based
[5] = Kinetic solubility of the compound at pH 7.4; type: physicochemical; details: buffer, read-out: Kinetic_solubility
[6] = Efflux ratio of permeability across basolateral to apical side over apical to basolateral side in MDCK cells at 10 uM after 60 mins; type: ADME, cell-based, Canis lupus familiaris; details: dog
[7] = biological target: Serine/threonine-protein kinase PAK 1 (Homo sapiens, UniProt Q13153); experiment: Inhibition of human recombinant N-terminal 6-His-tagged PAK1 kinase domain (249 to 545 residues) expressed in Escherichia coli BL21(DE3) assessed as phosphorylation of coumarin labeled FRET peptide substrate at Ser/Thr19 preincubated for 10 mins followed by ATP addition measured after 60 mins by Z'-LYTE assay
Sequence of Serine/threonine-protein kinase PAK 1 (Q13153 whole entry, the tested form may be a part): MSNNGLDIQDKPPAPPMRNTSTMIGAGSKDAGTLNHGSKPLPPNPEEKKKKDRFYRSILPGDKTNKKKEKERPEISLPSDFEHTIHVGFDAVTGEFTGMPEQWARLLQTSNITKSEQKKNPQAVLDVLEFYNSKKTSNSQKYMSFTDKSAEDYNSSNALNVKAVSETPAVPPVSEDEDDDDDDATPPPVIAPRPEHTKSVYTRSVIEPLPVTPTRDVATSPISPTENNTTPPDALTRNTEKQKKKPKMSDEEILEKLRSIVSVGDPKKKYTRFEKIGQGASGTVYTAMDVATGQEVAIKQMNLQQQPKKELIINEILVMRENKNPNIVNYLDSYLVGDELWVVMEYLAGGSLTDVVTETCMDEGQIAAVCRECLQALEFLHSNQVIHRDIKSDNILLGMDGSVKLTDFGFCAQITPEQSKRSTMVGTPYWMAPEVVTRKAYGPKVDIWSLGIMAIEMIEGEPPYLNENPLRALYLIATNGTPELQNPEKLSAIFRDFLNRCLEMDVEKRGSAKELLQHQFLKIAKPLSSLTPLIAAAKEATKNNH

[8] = Apparent permeability across apical to basolateral side in MDCK cells at 10 uM after 60 mins; type: ADME, cell-based, Canis lupus familiaris; details: dog
Heart [9] = experiment: Cardiotoxicity in Langendorff perfused Sprague-Dawley rat heart assessed as decrease in dP/dtmax/P at 1.5 to 15 uM treated for 15 mins; type: toxicity, tissue-based; details: 0.25 h
Method in brief: (§1)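 Hearts from Sprague Dawley rats were perfused in a Langendorff preparation and paced via the right atrium at 10-15% above the intrinsic heart rate. Each heart received increasing concentrations of 0, 0.5, 1.5, 5 and 15 µM, for 15 min at each level (n=5). Hemodynamic and electrocardiographic parameters were recorded throughout.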

[10] = biological target: 5-hydroxytryptamine receptor 2A (Homo sapiens) (UniProt P28223); details: HEK293, 10 uM
[11] = biological target: 5-hydroxytryptamine receptor 2B (Homo sapiens) (UniProt P41595); details: CHO, 10 uM
Sequence of 5-hydroxytryptamine receptor 2B (Homo sapiens) (P41595 whole entry, the tested form may be a part): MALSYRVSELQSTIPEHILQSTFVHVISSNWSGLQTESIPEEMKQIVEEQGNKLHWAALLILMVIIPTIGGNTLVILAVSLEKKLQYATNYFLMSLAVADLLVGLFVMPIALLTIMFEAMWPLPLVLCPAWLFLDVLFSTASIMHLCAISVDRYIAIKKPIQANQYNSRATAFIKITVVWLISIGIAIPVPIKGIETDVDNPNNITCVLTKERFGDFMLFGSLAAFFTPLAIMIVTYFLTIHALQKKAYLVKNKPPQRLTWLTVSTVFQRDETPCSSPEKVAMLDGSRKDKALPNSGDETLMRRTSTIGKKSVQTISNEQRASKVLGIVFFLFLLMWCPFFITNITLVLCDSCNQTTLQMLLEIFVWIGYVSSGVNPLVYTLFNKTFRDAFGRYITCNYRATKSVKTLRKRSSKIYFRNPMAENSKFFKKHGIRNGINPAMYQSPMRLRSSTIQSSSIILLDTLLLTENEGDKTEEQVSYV

Heart [12] = experiment: Cardiotoxicity in Langendorff perfused Sprague-Dawley rat heart assessed as increase in left ventricular systolic pressure at 1.5 to 15 uM treated for 15 mins; type: toxicity, tissue-based; details: 0.25 h; method in brief: as §1
[13] = biological target: Tyrosine-protein kinase Lck (Homo sapiens) (UniProt P06239); details: 0.1 uM
Heart [14] = experiment: Cardiotoxicity in Langendorff perfused Sprague-Dawley rat heart assessed as ventricular fibrillation at 5 uM treated for 15 mins; type: toxicity, tissue-based; details: 0.25 h; method in brief: as §1
[15] = biological target: Serine/threonine-protein kinase 25 (Homo sapiens) (UniProt O00506); details: 0.1 uM
Sequence of Serine/threonine-protein kinase 25 (Homo sapiens) (O00506 whole entry, looked up): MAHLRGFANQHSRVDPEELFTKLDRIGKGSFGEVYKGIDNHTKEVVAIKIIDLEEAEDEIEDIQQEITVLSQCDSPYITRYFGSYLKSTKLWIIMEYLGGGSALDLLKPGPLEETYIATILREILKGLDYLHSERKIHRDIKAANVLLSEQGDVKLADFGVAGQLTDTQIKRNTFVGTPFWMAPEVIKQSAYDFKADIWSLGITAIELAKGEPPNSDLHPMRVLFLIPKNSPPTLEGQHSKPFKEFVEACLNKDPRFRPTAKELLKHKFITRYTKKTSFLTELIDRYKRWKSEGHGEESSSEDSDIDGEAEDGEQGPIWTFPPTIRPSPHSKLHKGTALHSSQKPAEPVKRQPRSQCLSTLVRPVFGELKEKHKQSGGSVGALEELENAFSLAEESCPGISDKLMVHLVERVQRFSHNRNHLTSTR

Rattus norvegicus = organism: Rattus norvegicus; details: Cerebral cortex, 10 uM
Heart [16] = experiment: Cardiotoxicity in Langendorff perfused Sprague-Dawley rat heart assessed as increase in left ventricular end diastolic pressure at 1.5 to 15 uM treated for 15 mins; type: toxicity, tissue-based; details: 0.25 h; method in brief: as §1
[17] = biological target: Sodium/potassium-transporting ATPase (Homo sapiens) (UniProt P05023+P14415+P05026+P50993+P54709+P13637+Q13733+P54710); details: 30 uM
[18] = biological target: Voltage-gated inwardly rectifying potassium channel KCNH2 (Homo sapiens, UniProt Q12809); experiment: Inhibition of human ERG expressed in mammalian cells treated for 3 mins by automatic parallel patch clamp method; type: cell-based; details: 0.05 h
Heart [19] = experiment: Cardiotoxicity in Langendorff perfused Sprague-Dawley rat heart assessed as increase in coronary perfusion pressure at 1.5 to 15 uM treated for 15 mins; type: toxicity, tissue-based; details: 0.25 h; method in brief: as §1
[20] = Antitumor activity against human MDA-MB-175 cells xenografted in mouse assessed as tumor growth inhibition at 25 mg/kg, po bid relative to control; type: functional; details: read-out: TGI
[21] = Cmax associated with acute adverse effect in mouse at 30 to 60 mg/kg, po; type: ADME, organism-based; details: in vivo
Method in brief: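 Mouse tolerability studies tested multiple doses, given orally or intraperitoneally. Plasma drug concentrations were measured, including at a 15 min time point. The minimum concentration associated with adverse clinical signs or death was taken as the adverse Cmax and was converted to an unbound value.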

[22] = biological target: Sodium channel protein type 1 subunit alpha (Homo sapiens) (UniProt P35498); experiment: Inhibition of human Nav1.1 assessed as tonic block of sodium current at 1 to 10 uM treated for 3 mins by automatic parallel patch clamp method
NCI-H292 = experiment: Antitumor activity against human NCI-H292 cells xenografted in mouse assessed as tumor growth inhibition at 25 mg/kg, po bid relative to control; type: functional; details: read-out: TGI
[23] = Fraction unbound in mouse plasma at 30 to 60 mg/kg, po; type: ADME, organism-based
[24] = biological target: Serine/threonine-protein kinase 26 (Homo sapiens) (UniProt Q9P289); details: 0.1 uM
Sequence of Serine/threonine-protein kinase 26 (Homo sapiens) (Q9P289 2-416 limits assumed): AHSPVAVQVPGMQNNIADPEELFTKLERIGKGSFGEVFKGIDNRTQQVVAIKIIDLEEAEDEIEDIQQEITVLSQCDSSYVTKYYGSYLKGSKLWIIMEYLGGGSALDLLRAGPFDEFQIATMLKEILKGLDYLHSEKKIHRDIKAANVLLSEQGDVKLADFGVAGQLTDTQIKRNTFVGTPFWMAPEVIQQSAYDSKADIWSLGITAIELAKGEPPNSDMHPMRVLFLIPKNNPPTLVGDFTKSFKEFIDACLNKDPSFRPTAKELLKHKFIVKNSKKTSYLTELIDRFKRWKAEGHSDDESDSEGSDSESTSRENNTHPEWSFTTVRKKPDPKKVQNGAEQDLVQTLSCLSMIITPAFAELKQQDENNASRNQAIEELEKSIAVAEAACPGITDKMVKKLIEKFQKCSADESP

[25] = biological target: Serine/threonine-protein kinase 24 (Homo sapiens) (UniProt Q9Y6E0); details: 0.1 uM
Sequence of Serine/threonine-protein kinase 24 (Homo sapiens) (Q9Y6E0 whole entry, looked up): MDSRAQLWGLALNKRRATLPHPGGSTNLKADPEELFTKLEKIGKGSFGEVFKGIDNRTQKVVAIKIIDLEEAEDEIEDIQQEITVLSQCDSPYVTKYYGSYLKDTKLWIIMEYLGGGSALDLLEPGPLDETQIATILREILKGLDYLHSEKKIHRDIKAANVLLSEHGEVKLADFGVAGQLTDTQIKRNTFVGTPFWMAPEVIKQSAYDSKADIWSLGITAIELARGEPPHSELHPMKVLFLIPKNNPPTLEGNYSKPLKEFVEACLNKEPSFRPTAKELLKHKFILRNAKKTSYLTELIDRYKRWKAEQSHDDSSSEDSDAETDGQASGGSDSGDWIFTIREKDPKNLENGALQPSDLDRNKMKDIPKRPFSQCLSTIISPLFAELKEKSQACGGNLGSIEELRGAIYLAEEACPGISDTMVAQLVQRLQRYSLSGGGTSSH

[26] = biological target: T1, Sodium channel protein type 5 subunit alpha (Homo sapiens, UniProt Q14524); experiment: Inhibition of human Nav1.5 expressed in CHO cells assessed as tonic block of sodium current at 1 to 10 uM treated for 3 mins by automatic parallel patch clamp method; type: cell-based; details: 0.05 h
T1 sequence (Q14524 whole entry): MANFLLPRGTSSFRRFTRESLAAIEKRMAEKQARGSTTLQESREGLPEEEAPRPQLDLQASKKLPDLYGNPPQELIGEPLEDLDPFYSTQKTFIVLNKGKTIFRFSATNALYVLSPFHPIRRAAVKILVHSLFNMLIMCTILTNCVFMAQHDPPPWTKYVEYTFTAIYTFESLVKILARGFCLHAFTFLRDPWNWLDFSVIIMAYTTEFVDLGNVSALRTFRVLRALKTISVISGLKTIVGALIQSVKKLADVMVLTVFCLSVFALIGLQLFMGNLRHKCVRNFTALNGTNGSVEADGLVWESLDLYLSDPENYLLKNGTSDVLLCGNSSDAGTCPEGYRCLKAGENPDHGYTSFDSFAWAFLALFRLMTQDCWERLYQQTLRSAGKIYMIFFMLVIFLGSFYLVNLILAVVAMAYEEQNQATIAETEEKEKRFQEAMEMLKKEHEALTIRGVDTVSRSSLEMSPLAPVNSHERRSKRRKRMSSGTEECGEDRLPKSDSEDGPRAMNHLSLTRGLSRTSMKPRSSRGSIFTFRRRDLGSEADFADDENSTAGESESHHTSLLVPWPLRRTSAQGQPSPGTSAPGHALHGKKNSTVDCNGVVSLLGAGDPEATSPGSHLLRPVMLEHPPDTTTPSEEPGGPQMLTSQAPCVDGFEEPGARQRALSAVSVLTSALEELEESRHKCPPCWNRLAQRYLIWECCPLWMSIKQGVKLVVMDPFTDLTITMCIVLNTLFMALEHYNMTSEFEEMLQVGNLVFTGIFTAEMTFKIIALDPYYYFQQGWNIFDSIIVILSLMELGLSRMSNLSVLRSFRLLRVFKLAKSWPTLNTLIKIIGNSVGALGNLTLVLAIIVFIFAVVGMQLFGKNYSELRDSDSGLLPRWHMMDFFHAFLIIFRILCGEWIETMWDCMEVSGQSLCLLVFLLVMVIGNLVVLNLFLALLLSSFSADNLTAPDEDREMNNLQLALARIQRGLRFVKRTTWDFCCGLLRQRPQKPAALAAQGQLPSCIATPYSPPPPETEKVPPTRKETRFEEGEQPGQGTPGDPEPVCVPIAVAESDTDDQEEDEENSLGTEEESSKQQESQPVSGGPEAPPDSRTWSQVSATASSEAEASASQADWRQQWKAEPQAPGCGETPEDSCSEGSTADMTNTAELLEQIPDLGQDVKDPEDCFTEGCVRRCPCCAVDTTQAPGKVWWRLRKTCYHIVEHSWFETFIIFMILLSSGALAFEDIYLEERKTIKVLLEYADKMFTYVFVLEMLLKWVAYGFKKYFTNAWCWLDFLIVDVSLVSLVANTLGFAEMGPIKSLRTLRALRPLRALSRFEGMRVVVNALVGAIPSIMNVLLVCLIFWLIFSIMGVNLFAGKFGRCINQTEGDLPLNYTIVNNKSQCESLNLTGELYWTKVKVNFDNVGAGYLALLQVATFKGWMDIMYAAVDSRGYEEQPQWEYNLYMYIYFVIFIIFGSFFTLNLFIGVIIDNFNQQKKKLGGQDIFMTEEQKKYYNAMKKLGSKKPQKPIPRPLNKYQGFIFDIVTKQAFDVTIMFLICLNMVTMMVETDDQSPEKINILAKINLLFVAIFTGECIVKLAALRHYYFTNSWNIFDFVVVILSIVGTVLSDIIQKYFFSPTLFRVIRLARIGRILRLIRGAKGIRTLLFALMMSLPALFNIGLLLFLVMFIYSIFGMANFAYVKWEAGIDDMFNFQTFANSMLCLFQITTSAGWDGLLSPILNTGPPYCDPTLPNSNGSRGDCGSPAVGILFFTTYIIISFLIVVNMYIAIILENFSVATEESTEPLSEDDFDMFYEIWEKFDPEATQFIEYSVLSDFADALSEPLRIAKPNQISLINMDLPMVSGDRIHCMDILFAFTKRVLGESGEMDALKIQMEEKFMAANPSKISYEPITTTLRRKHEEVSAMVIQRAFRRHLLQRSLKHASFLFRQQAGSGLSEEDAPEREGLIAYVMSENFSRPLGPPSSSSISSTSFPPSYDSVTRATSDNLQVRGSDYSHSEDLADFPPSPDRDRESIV

[27] = biological target: Serine/threonine-protein kinase PAK 3 (Homo sapiens) (UniProt O75914); details: 0.1 uM
[28] = biological target: Voltage-dependent T-type calcium channel subunit alpha-1H (Homo sapiens) (UniProt O95180); experiment: Inhibition of human Cav3.2 expressed in HEK293 cells at 1 to 10 uM treated for 3 mins by automatic parallel patch clamp method; type: cell-based
Heart [29] = experiment: Cardiotoxicity in Langendorff perfused Sprague-Dawley rat heart assessed as increase in PR interval at 5 uM treated for 15 mins; type: toxicity, tissue-based; details: 0.25 h; method in brief: as §1
[30] = biological target: 5-hydroxytryptamine receptor 4 (Homo sapiens) (UniProt Q13639); details: CHO, 10 uM
Sequence of 5-hydroxytryptamine receptor 4 (Homo sapiens) (Q13639 whole entry, the tested form may be a part): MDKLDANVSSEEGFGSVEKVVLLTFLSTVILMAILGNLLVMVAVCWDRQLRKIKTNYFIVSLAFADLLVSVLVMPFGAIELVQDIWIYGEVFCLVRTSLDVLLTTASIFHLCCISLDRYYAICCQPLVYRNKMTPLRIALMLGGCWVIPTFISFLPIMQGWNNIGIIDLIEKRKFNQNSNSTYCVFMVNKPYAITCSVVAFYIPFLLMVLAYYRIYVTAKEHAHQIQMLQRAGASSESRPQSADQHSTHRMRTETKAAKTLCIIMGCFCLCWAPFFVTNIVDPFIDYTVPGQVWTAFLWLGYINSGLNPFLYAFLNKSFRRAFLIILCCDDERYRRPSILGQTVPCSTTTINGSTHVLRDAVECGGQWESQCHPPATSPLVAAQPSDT

Heart [31] = experiment: Cardiotoxicity in Langendorff perfused Sprague-Dawley rat heart assessed as loss of 1:1 atrioventricular conduction at 5 to 15 uM treated for 15 mins; type: toxicity, tissue-based; details: 0.25 h; method in brief: as §1
Homo sapiens [32] = organism: Homo sapiens; experiment: Inhibition of Na+/Ca2+ ATPase (unknown origin) at 30 uM
Heart [33] = experiment: Cardiotoxicity in Langendorff perfused Sprague-Dawley rat heart assessed as decrease in left ventricular developed pressure at 1.5 to 15 uM treated for 15 mins; type: toxicity, tissue-based; details: 0.25 h; method in brief: as §1
Mus musculus [34] = experiment: fCmax associated with acute adverse effect in mouse at 30 to 60 mg/kg, po; type: ADME, organism-based; details: in vivo
Method in brief: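 Mouse tolerability studies at multiple doses, oral or intraperitoneal. Minimum unbound plasma concentration associated with adverse effects (total Cmax converted to unbound) compared with IC50 for inhibition of MEK1 S298 phosphorylation in cells.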

[35] = biological target: Sodium channel protein type 1 subunit alpha (Homo sapiens) (UniProt P35498); experiment: Inhibition of human Nav1.1 assessed as phasic block of sodium current at 1 to 10 uM treated for 3 mins by automatic parallel patch clamp method
[36] = biological target: 5-hydroxytryptamine receptor 1B (Rattus norvegicus) (UniProt P28564); details: Cerebral cortex, 10 uM
MDR1 = experiment: Permeability across apical to basolateral side in MDCK cells expressing MDR1; type: ADME, cell-based, Canis lupus familiaris; details: dog, read-out: permeability
[37] = biological target: T1, Sodium channel protein type 5 subunit alpha; experiment: Inhibition of human Nav1.5 expressed in CHO cells assessed as phasic block of sodium current at 1 to 10 uM treated for 3 mins by automatic parallel patch clamp method; type: cell-based; details: 0.05 h
Mus musculus [38] = experiment: In vivo inhibition of PAK1/2 in human NCI-H292 cells xenografted in mouse assessed as phosphorylation of MEK1 at serine 298 at 25 mg/kg, po bid; type: functional, organism-based
Heart [39] = experiment: Cardiotoxicity in Langendorff perfused Sprague-Dawley rat heart assessed as decrease in dP/dt minimum at 1.5 to 15 uM treated for 15 mins; type: toxicity, tissue-based; details: 0.25 h; method in brief: as §1
Heart [40] = experiment: Cardiotoxicity in Langendorff perfused Sprague-Dawley rat heart assessed as increase in PR interval at 15 uM treated for 15 mins; type: toxicity, tissue-based; details: 0.25 h; method in brief: as §1
Heart [41] = experiment: Cardiotoxicity in Langendorff perfused Sprague-Dawley rat heart assessed as decrease in dP/dt maximum at 1.5 to 15 uM treated for 15 mins; type: toxicity, tissue-based; details: 0.25 h; method in brief: as §1
Heart [42] = experiment: Cardiotoxicity in Langendorff perfused Sprague-Dawley rat heart assessed as decrease in dP/dtmax/P at 40 mmHg at 1.5 to 15 uM treated for 15 mins; type: toxicity, tissue-based; details: 0.25 h; method in brief: as §1

SMILES: CNc1ncc2cc(-c3ccc(-c4cccc(C)n4)cc3Cl)c(=O)n(C[C@H]3OC[C@H](N)CO3)c2n1
Activity (Heart [9]): Toxic
inhibition [10]: > 75%
inhibition [11]: > 75%
Activity (Heart [12]): Toxic
inhibition [13]: > 75%
Activity (Heart [14]): Toxic
inhibition [15]: > 75%
inhibition (Rattus norvegicus): > 75%
Activity (Heart [16]): Toxic
inhibition [17]: inactive
inhibition (INH) [18]: Not Active
Activity (Heart [19]): 64%
inhibition in vivo at 25 mg/kg [20]: 60%
Cmax [21]: 55 µM
inhibition [22]: inactive
inhibition in vivo at 25 mg/kg (NCI-H292): 60%
fraction unbound [23]: 0.003
inhibition [24]: > 75%
inhibition [25]: > 75%
inhibition (INH) [26]: Not Active
inhibition [27]: > 75%
inhibition [28]: inactive
Activity (Heart [29]): 37%
inhibition [30]: > 75%
Activity (Heart [31]): Toxic
inhibition (Homo sapiens [32]): inactive
Activity (Heart [33]): Toxic
fCmax (Mus musculus [34]): 0.16 µM
inhibition [35]: inactive
inhibition [36]: > 75%
Papp A→B (MDR1): 0.3 ×10⁻⁶ cm/s
inhibition (INH) [37]: Not Active
inhibition (Mus musculus [38]): Active
Activity (Heart [39]): Toxic
Activity (Heart [40]): 34%
Activity (Heart [41]): Toxic
Activity (Heart [42]): Toxic

SMILES: CNc1ncc2cc(-c3ccc(-n4cncc(C)c4=O)cc3Cl)c(=O)n(CCCN)c2n1
Selectivity ratio (Homo sapiens [1]): > 443
Selectivity ratio (Homo sapiens [2]): 282
Ki [7]: 6.7 nM

SMILES: CNc1ncc2cc(-c3ccc(-n4ccnc(C)c4=O)cc3Cl)c(=O)n(CCCN)c2n1
Selectivity ratio (Homo sapiens [1]): > 642
Selectivity ratio (Homo sapiens [2]): 429
Ki [7]: 4.6 nM

SMILES: COCCn1c(=O)c(-c2ccc(-n3cccc(C)c3=O)cc2Cl)cc2cnc(NC3COC3)nc21
logD [3]: 1.9
IC50 [4]: 290 nM
Selectivity ratio (Homo sapiens [2]): 158
solubility kinetic [5]: 38 µM (≈ 18.8 µg/mL)
efflux ratio at 1 h, 10 µM [6]: 2
Ki [7]: 5.9 nM
Papp A→B at 1 h, 10 µM [8]: 7.6 ×10⁻⁶ cm/s

Other lines, results leading:

Selectivity ratio (Homo sapiens [1]): > 52
Selectivity ratio (Homo sapiens [2]): 10
SMILES: CNc1ncc2cc(-c3ccc(N4CCN(C)C4=O)cc3Cl)c(=O)n(CCCN)c2n1

logD [3]: 2.2
IC50 [4]: 930 nM
Selectivity ratio (Homo sapiens [2]): 63
solubility kinetic [5]: 15 µM (≈ 6.57 µg/mL)
efflux ratio at 1 h, 10 µM [6]: 2.8
Ki [7]: 17 nM
Papp A→B at 1 h, 10 µM [8]: 5.5 ×10⁻⁶ cm/s
SMILES: CNc1ncc2cc(-c3ccc(-n4cccc(C)c4=O)cc3Cl)c(=O)n(CCO)c2n1

Ki [7]: 12 nM
SMILES: Cc1nccn(-c2ccc(-c3cc4cnc(NC5COC5)nc4n(CC4CCNCC4(F)F)c3=O)c(Cl)c2)c1=O (single isomer, unassigned; enantiomer 2)

logD [3]: 2.1
IC50 [4]: 340 nM
Selectivity ratio (Homo sapiens [2]): 53
solubility kinetic [5]: 2.5 µM (≈ 1.05 µg/mL)
efflux ratio at 1 h, 10 µM [6]: 0.4
Ki [7]: 8 nM
Papp A→B at 1 h, 10 µM [8]: 28 ×10⁻⁶ cm/s
SMILES: CCn1c(=O)c(-c2ccc(-n3cccc(C)c3=O)cc2Cl)cc2cnc(NC)nc21

logD [3]: 0.9
IC50 [4]: 78 nM
Selectivity ratio (Homo sapiens [2]): 20
solubility kinetic [5]: 115 µM (≈ 60.6 µg/mL)
efflux ratio at 1 h, 10 µM [6]: 1.3
Ki [7]: 2.7 nM
Papp A→B at 1 h, 10 µM [8]: 9.7 ×10⁻⁶ cm/s
SMILES: CNc1ncc2cc(-c3ccc(-n4cccc(C)c4=O)cc3Cl)c(=O)n(CC3CCNCC3(F)F)c2n1 (racemic)
